Data reported in ChEMBL document CHEMBL3352724, “Phenolic Glycosides from the Twigs of Salix glandulosa” (J Nat Prod, 2014).
pIC50: −log10 of the molar value.

What was measured:
A549 = assay: Cytotoxicity against human A549 cells by sulforhodamine B bioassay; format: functional, cell-based
Method in brief: (§1)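 Sulforhodamine B assay on cultured human tumor cell lines A549, SK-OV-3, A498 and HCT15. Run at the Korea Research Institute of Chemical Technology.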

[1] = Cytotoxicity against human SKOV3 cells by sulforhodamine B bioassay; format: functional, cell-based; conditions: SK-OV-3; method in brief: as §1
[2] = Cytotoxicity against human HCT15 cells by sulforhodamine B bioassay; format: functional, cell-based; conditions: HCT-15; method in brief: as §1
[3] = Cytotoxicity against mouse BV2 cells by MTT assay; parameters: concentration or dose not given beside the values; conditions: bv-2
[4] = Antineuroinflammatory activity against mouse BV2 cells assessed as inhibition of LPS-induced NO production treated with compound 30 mins and challenged with LPS for 24 hrs; conditions: BV-2
SK-MEL-2 = assay: Cytotoxicity against human SK-MEL-2 cells by sulforhodamine B bioassay; format: functional, cell-based

In the case of `O=C(/C=C/c1ccc(O)cc1)OC[C@H]1O[C@@H](O[C@H]2CCCC[C@H]2O)[C@H](O)[C@@H](O)[C@@H]1O`, the pIC50 (A549) was < 5.00, the pIC50 [1] was < 5.00 and the pIC50 [2] was < 5.00.

With `O=C(/C=C\c1ccc(O)cc1)O[C@H]1[C@H](O[C@@H]2CCCC[C@H]2O)O[C@H](CO)[C@@H](O)[C@@H]1O` the pIC50 (A549) was < 5.00, the pIC50 [1] was < 5.00 and the pIC50 [2] was < 5.00. For the same compound, the Activity [3] was 102.5% and the pIC50 [4] was 5.18.

In the case of `O=C(/C=C\c1ccc(O)cc1)O[C@@H]1[C@H](O[C@@H]2CCCC[C@@H]2O)O[C@H](CO)[C@@H](O)[C@H]1O`, the pIC50 (A549) was < 5.00, the pIC50 [1] was < 5.00 and the pIC50 [2] was < 5.00.

In the case of `O=C(/C=C/c1ccc(O)cc1)OC[C@H]1O[C@@H](O[C@@H]2CCCC[C@H]2O)[C@H](O)[C@@H](O)[C@@H]1O`, the pIC50 (A549) was < 5.00, the pIC50 [1] was < 5.00 and the pIC50 [2] was < 5.00. It also gave an Activity [3] of 100.7% and a pIC50 [4] of 4.83.

In the case of `O=C(/C=C/c1ccc(O)cc1)O[C@H]1[C@H](O[C@H]2CCCC[C@@H]2O)O[C@H](CO)[C@@H](O)[C@@H]1O`, the pIC50 (A549) was < 5.00, the pIC50 [1] was < 5.00 and the pIC50 [2] was < 5.00. For the same compound, the Activity [3] was 93.6% and the pIC50 [4] was 4.81.

In the case of `O=C(/C=C\c1ccc(O)cc1)OC[C@H]1O[C@@H](O[C@@H]2CCCC[C@H]2O)[C@H](O)[C@@H](O)[C@@H]1O`, the pIC50 (A549) was < 5.00, the pIC50 [1] was < 5.00 and the pIC50 [2] was < 5.00.

For `CNC(=N)NCCC[C@H](N)C(=O)O` [TILARGININE], the Activity [3] was 99.8% and the pIC50 [4] was 4.61.

With `O=C(OC[C@H]1O[C@@H](O[C@@H]2CCCC[C@H]2O)[C@H](O)[C@@H](O)[C@@H]1O)c1ccc(O)cc1` the pIC50 (A549) was < 5.00, the pIC50 [1] was < 5.00 and the pIC50 [2] was < 5.00.

For `O=C(/C=C\c1ccc(O)cc1)O[C@@H]1[C@H](O[C@H]2CCCC[C@@H]2O)O[C@H](CO)[C@@H](O)[C@H]1O`, the pIC50 (A549) was < 5.00, the pIC50 [1] was < 5.00 and the pIC50 [2] was < 5.00. It also gave an Activity [3] of 96.2% and a pIC50 [4] of 4.74.

For `O=C(/C=C/c1ccc(O)cc1)O[C@H]1[C@H](O[C@@H]2CCCC[C@@H]2O)O[C@H](CO)[C@@H](O)[C@@H]1O`, the pIC50 (A549) was < 5.00, the pIC50 [1] was < 5.00 and the pIC50 [2] was < 5.00.

With `O=C(/C=C/c1ccc(O)cc1)O[C@H]1[C@H](O[C@H]2CCCC[C@H]2O)O[C@H](CO)[C@@H](O)[C@@H]1O` the pIC50 (A549) was < 5.00, the pIC50 [1] was < 5.00 and the pIC50 [2] was < 5.00.

Work on `COc1cccc2c1C(=O)c1c(O)c3c(c(O)c1C2=O)C[C@@](O)(C(=O)CO)C[C@@H]3O[C@H]1C[C@H](N)[C@H](O)[C@H](C)O1` [DOXORUBICIN] yielded a pIC50 (A549) of 8.85, a pIC50 [1] of 7.66 and a pIC50 (SK-MEL-2) of 8.60. It also gave a pIC50 [2] of 6.97.

With `O=C(/C=C\c1ccc(O)cc1)O[C@H]1[C@H](O[C@H]2CCCC[C@H]2O)O[C@H](CO)[C@@H](O)[C@@H]1O` the pIC50 (A549) was < 5.00, the pIC50 [1] was < 5.00 and the pIC50 [2] was < 5.00.

In the case of `O=C(/C=C/c1ccc(O)cc1)O[C@H]1[C@H](O[C@@H]2CCCC[C@H]2O)O[C@H](CO)[C@@H](O)[C@@H]1O`, the pIC50 (A549) was < 5.00, the pIC50 [1] was < 5.00 and the pIC50 [2] was < 5.00. It also gave an Activity [3] of 107.2% and a pIC50 [4] of 4.69.

In the case of `O=C(/C=C\c1ccc(O)cc1)OC[C@H]1O[C@@H](O[C@H]2CCCC[C@H]2O)[C@H](O)[C@@H](O)[C@@H]1O`, the pIC50 (A549) was < 5.00, the pIC50 [1] was < 5.00 and the pIC50 [2] was < 5.00.
